In ChEMBL document CHEMBL1138885, “Further structural exploration of trisubstituted asymmetric pyran derivatives (2S,4R,5R)-2-benzhydryl-5-benzylamino-tetrahydropyran-4-ol and their corresponding disubstituted (3S,6S) pyran derivatives: a proposed pharmacophore model for high-affinity interaction with the dopamine, serotonin, and …” (J Med Chem, 2006):

Columns and labels:
Format in all cases: tissue-based
[1] = biological target: T1, Sodium-dependent dopamine transporter (Rattus norvegicus, UniProt P23977); test: Inhibition of [3H]WIN-35428 binding to rat striatum DAT
T1 sequence (P23977 whole entry): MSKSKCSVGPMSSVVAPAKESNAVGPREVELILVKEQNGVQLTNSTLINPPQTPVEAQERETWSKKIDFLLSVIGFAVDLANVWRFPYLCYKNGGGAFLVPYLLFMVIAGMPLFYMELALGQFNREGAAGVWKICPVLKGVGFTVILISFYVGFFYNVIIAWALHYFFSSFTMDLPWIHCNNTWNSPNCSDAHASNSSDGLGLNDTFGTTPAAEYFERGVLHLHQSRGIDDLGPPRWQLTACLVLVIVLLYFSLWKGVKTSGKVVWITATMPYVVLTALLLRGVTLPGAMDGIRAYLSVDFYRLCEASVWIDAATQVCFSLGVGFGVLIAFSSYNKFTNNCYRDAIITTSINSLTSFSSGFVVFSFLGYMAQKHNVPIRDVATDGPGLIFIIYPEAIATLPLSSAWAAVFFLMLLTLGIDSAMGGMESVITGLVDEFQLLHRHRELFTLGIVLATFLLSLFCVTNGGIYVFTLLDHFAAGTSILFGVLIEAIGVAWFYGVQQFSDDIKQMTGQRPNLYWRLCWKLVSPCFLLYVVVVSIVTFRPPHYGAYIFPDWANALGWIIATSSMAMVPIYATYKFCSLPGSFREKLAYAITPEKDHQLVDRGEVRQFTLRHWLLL
How it was run: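 DAT radioligand binding with nonspecific binding defined by cocaine. Compounds dissolved in DMSO, diluted in 10% (v/v) DMSO, final 0.5% DMSO. At least five concentrations, each in triplicate, spaced evenly around the IC50.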

[2] = biological target: T1, Sodium-dependent dopamine transporter; test: Inhibition of DAT-mediated [3H]DA uptake in rat striatum
How it was run: (§1)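 [3H]DA, [3H]5-HT or [3H]NE accumulation measured; SERT and NET uptake in rat cerebral cortex. Nonspecific uptake defined with cocaine (DAT), citalopram (SERT) or desipramine (NET). Three to eight independent experiments in triplicate, mean ± SEM.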

[3] = biological target: Sodium-dependent serotonin transporter (Rattus norvegicus, UniProt P31652); test: Inhibition of SERT-mediated [3H]5-HT uptake in rat cerebral cortex; how it was run: as §1
Sequence of Sodium-dependent serotonin transporter (P31652 whole entry): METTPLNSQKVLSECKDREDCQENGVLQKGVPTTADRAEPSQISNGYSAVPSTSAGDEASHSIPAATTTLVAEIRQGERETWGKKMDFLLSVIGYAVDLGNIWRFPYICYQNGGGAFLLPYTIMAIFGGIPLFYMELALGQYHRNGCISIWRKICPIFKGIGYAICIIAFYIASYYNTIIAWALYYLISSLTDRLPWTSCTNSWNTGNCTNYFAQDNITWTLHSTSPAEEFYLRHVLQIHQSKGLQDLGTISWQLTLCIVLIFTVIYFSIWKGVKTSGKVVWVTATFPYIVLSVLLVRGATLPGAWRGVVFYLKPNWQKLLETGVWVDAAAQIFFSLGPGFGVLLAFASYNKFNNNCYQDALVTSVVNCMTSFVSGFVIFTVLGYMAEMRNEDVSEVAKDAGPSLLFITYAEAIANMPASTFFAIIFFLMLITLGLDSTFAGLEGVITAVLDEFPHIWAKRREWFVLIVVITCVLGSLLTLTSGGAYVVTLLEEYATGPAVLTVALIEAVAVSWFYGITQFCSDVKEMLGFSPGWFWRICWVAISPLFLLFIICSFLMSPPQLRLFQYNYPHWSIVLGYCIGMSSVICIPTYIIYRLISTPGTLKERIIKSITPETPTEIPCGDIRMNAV

[4] = biological target: Norepinephrine transporter (Rattus norvegicus, UniProt Q9WTR4); test: Inhibition of NET-mediated [3H]NE uptake in rat cerebral cortex; how it was run: as §1
Sequence of Norepinephrine transporter (Q9WTR4 whole entry): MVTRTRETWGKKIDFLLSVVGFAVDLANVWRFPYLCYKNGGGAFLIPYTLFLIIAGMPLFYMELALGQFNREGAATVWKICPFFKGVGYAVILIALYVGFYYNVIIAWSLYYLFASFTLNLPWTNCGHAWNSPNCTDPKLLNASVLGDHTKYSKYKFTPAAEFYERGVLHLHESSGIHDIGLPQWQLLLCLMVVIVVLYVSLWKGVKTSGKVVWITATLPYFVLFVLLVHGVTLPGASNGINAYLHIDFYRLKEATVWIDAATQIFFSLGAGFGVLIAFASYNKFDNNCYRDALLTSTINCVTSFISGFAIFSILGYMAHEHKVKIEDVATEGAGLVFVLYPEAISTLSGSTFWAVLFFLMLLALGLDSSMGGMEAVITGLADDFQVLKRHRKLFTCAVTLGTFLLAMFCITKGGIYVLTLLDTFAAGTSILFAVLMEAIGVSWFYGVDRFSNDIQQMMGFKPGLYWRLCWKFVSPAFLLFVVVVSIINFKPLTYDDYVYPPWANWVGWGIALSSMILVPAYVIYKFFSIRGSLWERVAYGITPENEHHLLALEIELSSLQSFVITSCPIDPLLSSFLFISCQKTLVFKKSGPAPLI

Row | Compound | Ki [1] | Ki [2] | Ki [3] | Ki [4]
1 | O=[N+]([O-])c1ccc(CN[C@H]2CC[C@@H](C(c3ccccc3)c3ccccc3)OC2)cc1 | 38.4 nM | 34.6 nM |  | 
2 | Oc1ccc(CN[C@@H]2CC[C@H](C(c3ccccc3)c3ccccc3)OC2)cc1 | 114 nM | 67.4 nM | 187 nM | 
3 | O[C@H]1C[C@H](C(c2ccccc2)c2ccccc2)OC[C@@H]1NCc1ccc2[nH]ccc2c1 | 399 nM | 184 nM |  | 13.2 nM
4 | O[C@@H]1C[C@@H](C(c2ccccc2)c2ccccc2)OC[C@H]1NCc1ccc2[nH]ccc2c1 | 570 nM | 120 nM |  | 2.13 nM
5 | Oc1ccc(CN[C@H]2CO[C@@H](C(c3ccccc3)c3ccccc3)C[C@@H]2O)cc1 |  |  |  | 94.4 nM
6 | O[C@@H]1C[C@@H](C(c2ccccc2)c2ccccc2)OC[C@H]1NCc1ccccc1 | 1500 nM | 446 nM | 707 nM | 
7 | c1ccc(C(c2ccccc2)[C@@H]2CC[C@H](NCc3ccc4[nH]ccc4c3)CO2)cc1 | 338 nM | 214 nM | 14.5 nM | 6.56 nM
8 | Oc1ccc(CN[C@H]2CC[C@@H](C(c3ccccc3)c3ccccc3)OC2)cc1 | 226 nM | 85 nM | 37.7 nM | 
9 | O=[N+]([O-])c1ccc(CN[C@@H]2CC[C@H](C(c3ccccc3)c3ccccc3)OC2)cc1 | 64.6 nM | 59.9 nM |  | 
10 | c1ccc(C(c2ccccc2)[C@H]2CC[C@@H](NCc3ccc4[nH]ccc4c3)CO2)cc1 | 467 nM | 142 nM | 11.8 nM | 15.6 nM
11 | Oc1ccc(CN[C@@H]2CO[C@H](C(c3ccccc3)c3ccccc3)C[C@H]2O)cc1 |  |  |  | 10.4 nM
